Data set [1] deals with Mus musculus. The experiment in a line: Anticonvulsant activity in po dosed ddY mouse assessed as reduction of pentylenetetrazole-induced seizure. It is filed as functional. In outline: (§1)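 Male ddY mice (18–24 g) were dosed orally with compound suspended in 5% arabic gum, six mice per dose. Three or four doses were chosen from 100, 30, 10, 3, 1, 0.3 and 0.1 mg/kg. ED50 was calculated by the Litchfield-Wilcoxon method. Muscle relaxation was scored on an inclined wooden board, and fighting was induced by electrofootshock.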

The subject of data set [2] is Mus musculus. The data set is described as follows: Anticonvulsant activity in po dosed ddY mouse assessed as reduction of maximal electroshock-induced seizure. It is filed as functional. For orientation: In the maximal electroshock model the usual endpoint is tonic extension of the hind limbs.
Data set [3] concerns Mus musculus. The experiment in a line: Taming activity in po dosed electrofootshock-induced fighting ddY mouse. It is filed as functional. The gist of the method:
as §1

Data set [4] deals with Mus musculus. The data set is described as follows: Muscle relaxant activity in po dosed ddY mouse. It is filed as functional. In outline: as §1
The test system of data set [5] is Mus musculus. The data set is described as follows: Toxicity in po dosed ddY mouse assessed as motor incoordination by rotarod test. It is filed as organism-based. The following applies: in vivo. The gist of the method:
as §1
For orientation: In the rotarod test animals must keep their balance on a rotating rod.

The test system of data set [6] is Mus musculus. The experiment in a line: Induction of sedative activity in po dosed ddY mouse assessed as potentiation of thiopental-induced response. The class given is functional. The gist of the method: as §1
The nature of data set [7]: Acute toxicity in po dosed ddY mouse assessed as mortality measured for 2 weeks. It is filed as organism-based. The following applies: in vivo. In outline: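 Male ddY mice (18–24 g) were dosed orally with compound suspended in 5% arabic gum. Groups of four received 1000 or 2000 mg/kg, and a group of eight received 3000 mg/kg. Deaths were recorded over a 2-week observation period.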

A short description of data set [8]: Ratio of compound ED50 to diazepam ED50 for toxicity in po dosed ddY mouse assessed as motor incoordination. It is filed as organism-based. The note with it: in vivo, read-out: Ratio ED50.

Where only a bound is given, the exact number is not on record here.

On to `Cc1ccc2n1-c1ccc(Cl)cc1C(c1ccccc1)=NC2`, for which the ED50 in the data set on Mus musculus [1] is 100 mg/kg; in the data set with Mus musculus [2], greater than 100 mg/kg; with Mus musculus [3], greater than 100 mg/kg; in the data set on Mus musculus [4] it was greater than 100 mg/kg; with Mus musculus [5] it was greater than 100 mg/kg; in the data set with Mus musculus [6] it was 46 mg/kg.

As for `Cc1cc2n(c1C)-c1ccc(Cl)cc1C(c1ccccc1Cl)=NC2`, the ED50 in the data set with Mus musculus [5] is 40 mg/kg; in the data set with Mus musculus [6] it was 2.6 mg/kg.

Take `Clc1ccc2c(c1)C(c1ccccc1)=NCc1cccn1-2`: the ED50 was greater than 100 mg/kg in the data set with Mus musculus [5] and 44 mg/kg in the data set on Mus musculus [6].

For the molecule `Cc1ccc2n1-c1ccc(Cl)cc1C(c1ccccc1F)=NC2`, the figures for the ED50 with Mus musculus [5] and in the data set with Mus musculus [6] were greater than 100 mg/kg and 6.9 mg/kg, respectively.

With `Cc1ccc2n1-c1ccc([N+](=O)[O-])cc1C(c1ccccc1)=NC2`, the ED50 is no less than 100 mg/kg in the data set with Mus musculus [1]; greater than 100 mg/kg in the data set on Mus musculus [2]; greater than 100 mg/kg with Mus musculus [3]; greater than 100 mg/kg with Mus musculus [4]; greater than 100 mg/kg with Mus musculus [5]; 5.8 mg/kg in the data set on Mus musculus [6].

For `CCc1cc2n(c1C)-c1ccc(Cl)cc1C(c1ccccc1Cl)=NC2`, the figures for the ED50 with Mus musculus [5] and in the data set on Mus musculus [6] were 16.2 mg/kg and 0.6 mg/kg, respectively.

On to `Cc1cc(C)n2c1CN=C(c1c(F)cccc1F)c1cc(Cl)ccc1-2`, for which the ED50 in the data set on Mus musculus [4] turned out to be 6.4 mg/kg; in the data set on Mus musculus [5], 16.2 mg/kg; in the data set with Mus musculus [6], 0.7 mg/kg.

Turning to `Cc1cc2n(c1C)-c1ccc(Cl)cc1C(c1ccccc1F)=NC2`, the ED50 in the data set on Mus musculus [5] was greater than 100 mg/kg; in the data set with Mus musculus [6] it was 8 mg/kg.

For `Clc1ccc2c(c1)C(c1ccccc1Cl)=NCc1cccn1-2`, the ED50 in the data set on Mus musculus [5] is greater than 100 mg/kg; in the data set with Mus musculus [6] it was 18 mg/kg.

On to `CCc1cc2n(c1C)-c1ccc(Cl)cc1C(c1ccccc1F)=NC2`, for which the ED50 with Mus musculus [5] is greater than 100 mg/kg; in the data set on Mus musculus [6] it was 2.2 mg/kg.

Consider `CCc1cc2n(c1C)-c1ccc(Cl)cc1C(c1c(F)cccc1F)=NC2`, for which the ED50 in the data set with Mus musculus [1] was 16.6 mg/kg; in the data set on Mus musculus [5], greater than 100 mg/kg; in the data set on Mus musculus [6] it was 3 mg/kg.

With `Cc1cc2n(c1C)-c1ccc(Cl)cc1C(c1ccccc1)=NC2`, the values for the ED50 in the data set with Mus musculus [5] and in the data set on Mus musculus [6] were greater than 100 mg/kg and 21 mg/kg, respectively.

With `Cc1cc(C)n2c1CN=C(c1ccccc1Cl)c1cc(Cl)ccc1-2`, the results for the ED50 with Mus musculus [1], with Mus musculus [5] and in the data set with Mus musculus [6] were 1.4 mg/kg, 15.5 mg/kg and 0.34 mg/kg, respectively. The LD50 at 336 h in data set [7] was found to be 930 mg/kg. Further, the selectivity ratio in data set [8] is 2.

For the molecule `Cc1cc(C)n2c1CN=C(c1ccccc1F)c1cc(Cl)ccc1-2`, the ED50 is 20.5 mg/kg with Mus musculus [4], greater than 30 mg/kg in the data set with Mus musculus [5] and 2.4 mg/kg in the data set on Mus musculus [6].

For `Fc1ccccc1C1=NCc2cccn2-c2ccc(Cl)cc21`, the ED50 with Mus musculus [1] is 100 mg/kg; in the data set on Mus musculus [2] it was greater than 100 mg/kg; with Mus musculus [3], 39 mg/kg; in the data set on Mus musculus [4], greater than 100 mg/kg; in the data set on Mus musculus [5], greater than 100 mg/kg; in the data set on Mus musculus [6] it was 5.2 mg/kg.

Take `CN1C(=O)CN=C(c2ccccc2)c2cc(Cl)ccc21` [DIAZEPAM]: the ED50 with Mus musculus [1] is 0.6 mg/kg; in the data set with Mus musculus [4], 0.6 mg/kg; with Mus musculus [5] it was 5.4 mg/kg; with Mus musculus [6] it was 0.3 mg/kg.

`Cc1cc2n(c1C)-c1ccccc1C(c1ccccc1)=NC2`: the ED50 was greater than 100 mg/kg with Mus musculus [1]; greater than 100 mg/kg with Mus musculus [2]; greater than 100 mg/kg in the data set on Mus musculus [3]; greater than 100 mg/kg in the data set with Mus musculus [4]; greater than 100 mg/kg with Mus musculus [5]; greater than 30 mg/kg in the data set with Mus musculus [6].

Consider `Cc1ccc2n1-c1ccc(Cl)cc1C(c1ccccc1Cl)=NC2`, for which the values for the ED50 in the data set on Mus musculus [5] and with Mus musculus [6] were 100 mg/kg and 2.8 mg/kg, respectively.

Take `Cc1ccc2n1-c1ccccc1C(c1ccccc1)=NC2`: the ED50 with Mus musculus [1] is greater than 100 mg/kg; in the data set on Mus musculus [2], greater than 100 mg/kg; in the data set on Mus musculus [3], greater than 100 mg/kg; in the data set with Mus musculus [4] it was greater than 100 mg/kg; in the data set with Mus musculus [5] it was greater than 100 mg/kg; with Mus musculus [6] it was 22 mg/kg.

The term ED50 denotes the dose that gives a 50% effect, or the effect in half of the subjects. As a reminder, the LD50 is the dose at which mortality reaches 50%.

These data come from ChEMBL document CHEMBL3244057, “Diazepines. 5. Synthesis and biological action of 6-phenyl-4H-pyrrolo[1,2-a][1,4]benzodiazepines” (J Med Chem, 1978).
